DNMT1 block – human DNMT1 methyltransferase inhibitors, primary screen, biochemical, molecular beacon, fluorescence, HinP1I cleavage, uHTS; DNA (cytosine-5)-methyltransferase 1 (Homo sapiens), P26358; inhibition (reported as % activation of signal), % at 10 µM; hit rate 0.83% among 360,000; in the data active = inhibition above about 50%
SUMO1 PPI mod – modulators of SUMO1 protein-protein interactions, primary screen, biochemical, uHTS; SUMO1 binding to a labelled peptide, TR-FRET, 1 h; inhibition, % at 20 µM; hit rate 0.33% among 360,000; AID 602429, 2012; in the data active = inhibition above about 37%
Target sequence (P63165 whole entry, looked up): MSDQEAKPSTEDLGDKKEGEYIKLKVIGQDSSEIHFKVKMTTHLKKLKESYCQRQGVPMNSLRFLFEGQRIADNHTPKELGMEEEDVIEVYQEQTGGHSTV
Scp1 inh – Scp-1 phosphatase inhibitors, primary screen, biochemical, colorimetric, uHTS | Recombinant Scp1, phosphopeptide, malachite green phosphate absorbance | inhibition, % at 20 µM | hit rate 0.88% among 340,000;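 active = inhibition above about 50% at 20 µM, limit read from the data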
Target sequence (Q9GZU7 76-261 limits assumed): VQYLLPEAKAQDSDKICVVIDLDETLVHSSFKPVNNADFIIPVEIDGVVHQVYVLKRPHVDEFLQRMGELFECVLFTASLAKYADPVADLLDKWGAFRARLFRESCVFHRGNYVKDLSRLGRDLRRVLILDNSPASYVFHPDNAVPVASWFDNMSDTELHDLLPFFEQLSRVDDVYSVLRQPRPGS
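assay system = SCP-1 phosphatase catalytic domain, residues 76-261 | buffer or medium = 50 mM Tris acetate pH 5.5, 0.005% Tween-20, 10 mM MgCl2 | incubation = enzyme reaction 45 min at room temperature, colour 5 min, stabilisation 30 min | signal = Phosphate-binding colour reagent, absorbance read at 630 nm | measure = % inhibition at 20 µM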
LMPTP inh – LMPTP phosphatase inhibitors, primary screen, biochemical, fluorescence intensity, uHTS | Low molecular weight phosphotyrosine protein phosphatase (Homo sapiens), P24666 | recombinant LMPTP-A, OMFP fluorogenic substrate | inhibition, % at 20 µM | hit rate 0.22% among 360,000 | AID 651560, 2012;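 active = compounds that cut the enzyme signal by at least half of the control window in the single-dose screen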
Target sequence (P24666 whole entry, looked up): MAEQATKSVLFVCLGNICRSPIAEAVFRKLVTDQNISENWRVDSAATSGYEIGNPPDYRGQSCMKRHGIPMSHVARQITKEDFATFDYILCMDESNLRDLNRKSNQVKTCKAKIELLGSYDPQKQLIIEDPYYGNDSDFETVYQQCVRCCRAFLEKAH
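test system = LMPTP-A | amount = 0.625 nM LMPTP-A final | reagent = fluorogenic phosphatase substrate OMFP at 400 µM final | incubation = 50 min at room temperature | benchmarks = no-enzyme low control, uninhibited high control | medium = Bis-Tris pH 6.0, DTT, detergent | signal = fluorescence intensity of OMFP turnover product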
STEP block – STEP phosphatase inhibitors, primary screen, biochemical, fluorescence intensity, uHTS. Tyrosine-protein phosphatase non-receptor type 5 (Homo sapiens), P54829. recombinant STEP, OMFP fluorogenic substrate. inhibition, % at 20 µM. hit rate 0.25% among 360,000. AID 588621, 2011;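 active = inhibition at 20 µM, scaled per plate between control wells, above about 37%, limit read from the data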
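Assay system: isolated STEP enzyme / Timing: 20 min at room temperature, dark / Doses: 20 µM, 1% DMSO / Technique: fluorescence intensity, excitation 480 nm, emission 540 nm / Reagent: fluorogenic phosphatase substrate OMFP at 25 µM final / Measure: percent inhibition scaled to no-enzyme and uninhibited-enzyme controls, plate-pattern corrected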
DNMT1 interf DR – spectral interference with molecular beacon fluorescence, dose response, artefact control for DNMT1 inhibitor project, biochemical, fluorescent molecular beacon; shares compounds with DNMT1 block; spectral interference counter-screen; IC50, µM; 200 tested, under 10 active; call rule not given here
DNMT1 confirm – DNMT1 methyltransferase inhibitor retest, confirmation, biochemical, molecular beacon, fluorescence, single concentration; shares compounds with DNMT1 block; DNMT1 molecular beacon HinP1I cleavage; inhibition, % at 10 µM; hit rate 8% among 2,300;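 active = average inhibition of at least 30% in the single-concentration confirmation test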
DNMT1 interf – beacon fluorescence artifact counter-screen | shares compounds with DNMT1 block | DNMT1 molecular beacon spectral interference counterscreen, fluorescence 485/520 | activation (fluorescence interference), % at 10 µM | hit rate 1% among 2,300 | AID 602387;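 active = activation of at least 30% at 10 µM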;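 note: DNMT1 catalytic domain with a HinP1I cleavage step and a FAM/dabcyl DNA beacon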
Numbers stand for hits; 0 = inactive; - = no result shown. Compounds with a hit are over-represented: about 1.7% of the library has one in this group of screens.

SMILES | DNMT1 block | SUMO1 PPI mod | Scp1 inh | LMPTP inh | STEP block | DNMT1 confirm | DNMT1 interf | others
COc1cc(C(=O)N(C)CC(=O)Nc2cccc(F)c2)ccc1OCc1ccccc1 | 0 | 0 | 0 | 0 | 0 | - | -
COc1ccc(-c2nn(-c3ccccc3)cc2C(=O)NC2CC2)cc1 | 0 | 0 | 0 | 0 | 0 | - | -
Cc1ccc(S(=O)(=O)N(CC(=O)N/N=C/c2cccc(Cl)c2)c2cccc3cccnc23)cc1 | 53 | 0 | 0 | 0 | 0 | 0 | 0
Nc1c(N(CCC2=CCCCC2)C(=O)COc2ccc(F)cc2Cl)c(=O)[nH]c(=O)n1Cc1ccccc1 | 54 | 0 | 0 | 0 | 0 | 0 | 0
C=CCn1cc(/C=C/c2cc[n+](C)cc2)c2ccccc21 | 0 | 0 | 0 | 0 | 0 | - | -
O=C(Cc1nnc(NC(=O)Nc2ccc(Cl)cc2)s1)NCc1ccccc1 | 0 | 0 | 0 | 0 | 0 | 0 | 0
CCN(CCNC(=O)c1ccc(CSc2nc3ccncc3[nH]2)cc1)c1ccccc1 | 0 | 0 | 0 | 0 | 0 | - | -
CC1(C)C[C@H](O)[C@@]23C[C@@H](OC2=O)[C@]2(C)C(=CCC4[C@@]5(C)CC[C@H](O)C(C)(C)C5CC[C@]42C)[C@@H]3C1 (stereo partly drawn) | - | - | 0 | - | - | - | -
O=C(CCN1C(=O)/C(=C/c2ccco2)SC1=S)Nc1ccc(O)cc1C(=O)O | 71.2 | 40.3 | 63.7 | 0 | 0 | 0 | 0
Cc1cc(C)cc(-n2c3nc4ccccc4nc3c3c(=O)n(Cc4ccco4)cnc32)c1 | 98.1 | 0 | 0 | 56.3 | 0 | 0 | 0
O=C(Cn1cncn1)NCCCc1ccccc1 | 0 | 0 | 0 | 0 | 0 | - | -
CCOc1ccc(NS(=O)(=O)c2ccc3c(c2)N(C(C)=O)CCS3)cc1 | 0 | 0 | 0 | 0 | 0 | - | -
O=c1cc(-c2ccc(OCc3ccccc3)cc2)oc2cc(OCc3ccccc3)cc(OCc3ccccc3)c12 | 0 | 0 | 0 | 0 | 0 | - | -
CCOC(=O)c1c(C)[nH]c(C(=O)OCC(=O)Nc2cc(C)ccc2OC)c1C | 62 | 0 | 0 | 0 | 0 | 0 | 0
COc1ccccc1NC(=O)NNC(=O)COc1ccc2ccccc2c1 | 0 | 0 | 0 | 0 | 0 | - | -
Cc1cccc(-c2nnn3c2nc(NCCc2ccc(S(N)(=O)=O)cc2)c2ccccc23)c1 | 0 | 0 | 0 | 0 | 0 | - | -
COc1cccc(-c2[nH]nc3c2C(c2ccoc2)C(C#N)=C(N)O3)c1 (stereo not drawn) | 67 | 0 | 0 | 0 | 0 | 0 | 0
O=c1c(Cl)c(N/N=C/c2ccc(Cl)cc2)cnn1-c1ccccc1 | 80 | 0 | 0 | 54 | 0 | 0 | 0
COc1cc(NC(=O)c2ccccc2-c2ccccc2)cc(OC)c1 | 0 | 0 | 0 | 0 | 0 | - | -
NS(=O)(=O)c1ccc(N=Nc2ccc(=O)[nH]c2O)cc1 | 100 | 0 | 86 | 0 | 85 | 0 | 0 | DNMT1 interf DR=0
COc1cc2nc(CN3CCN(S(=O)(=O)c4cc(C)ccc4C)CC3)[nH]c(=O)c2cc1OC | 91.7 | 0 | 0 | 0 | 0 | 0 | 0
CC(C)C(=O)NNC(=O)c1csc(-c2cccs2)n1 | 0 | 0 | 0 | 0 | 0 | - | -
CCCCN1C(=O)C(=O)NC[C@@H]1CCCCN | 0 | 0 | 0 | 0 | 0 | - | -
CCN(c1ccccc1)S(=O)(=O)c1cc(NC(=O)CSc2n[nH]c(=O)[nH]c2=O)ccc1Cl | 65 | 0 | 0 | 0 | 0 | 0 | 0
C/C(=N\NC(=O)c1ccccc1O)C1C(=O)c2ccccc2C1=O | 0 | 0 | 0 | 0 | 0 | - | -
SMILES | DNMT1 block | SUMO1 PPI mod | Scp1 inh | LMPTP inh | STEP block | DNMT1 confirm | DNMT1 interf | others
CC(C)Sc1nc2sc3c(c2c2nnc(SCC(=O)NCc4ccco4)n12)CCCC3 | 65 | 0 | 0 | 0 | 0 | 0 | 0
CCc1ccc(-c2cc(C(F)(F)F)n3nc(C(=O)Nc4cnn(Cc5ccc(C)cc5)c4)cc3n2)s1 | 56 | 0 | 0 | 0 | 0 | 0 | 0
O=C(Nc1cc(Cl)ccc1N1CCOCC1)c1cnccn1 | 0 | 0 | 0 | 0 | 0 | - | -
COc1ccc(CCNc2ccc(C(CC(N)=O)NC(=O)Cc3cccc4ccccc34)cc2[N+](=O)[O-])cc1 (stereo not drawn) | 0 | 0 | 0 | 0 | 0 | - | -
CC(=O)N1CCc2c(sc(NC(=O)C3CC3)c2-c2nc3ccccc3s2)C1 | 0 | 0 | 0 | 0 | 0 | - | -
CNC(=O)COC(=O)c1cc(-c2ccco2)nc2ccccc12 | 56 | 0 | 76 | 0 | 0 | 0 | 0
CC(Nc1cccc(C(=O)NC2CC2)c1)c1nnc(-c2ccccc2)o1 (stereo not drawn) | 0 | 0 | 0 | 0 | 0 | - | -
Clc1ccc(CNc2ccc3nnc(-c4ccccc4)n3n2)cc1 | 65.6 | 0 | 0 | 0 | 0 | 0 | 0
O=C(O)c1ccc(N/N=C/C=C/c2ccc([N+](=O)[O-])o2)cc1 | 72 | 0 | 58 | 0 | 43 | 0 | 0
CCc1nn(CC(=O)NC(C)CCc2ccccc2)c(=O)c2cc3cc(F)ccc3n12 (stereo not drawn) | 53 | 0 | 0 | 0 | 0 | 0 | 0
Cc1cc(C(=O)Nc2ccc3c(c2)CCC3)ccc1[N+](=O)[O-] | 77.7 | 0 | 0 | 0 | 0 | 0 | 0
Cc1cc(C(=O)N2CCCC(C(=O)c3ccc4ccccc4c3)C2)n(C)n1 (stereo not drawn) | 0 | 0 | 0 | 0 | 0 | - | -
Cc1ccnc(NC(c2ccccc2)c2ccc3cccnc3c2O)c1 (stereo not drawn) | 0 | 0 | 0 | 0 | 0 | - | -
Cc1ccc(S(=O)(=O)N(C)C[C@@H]2OCc3cnnn3CCCC(=O)N([C@@H](C)CO)C[C@@H]2C)cc1 | 0 | 0 | - | 0 | 0 | - | -
CSc1nsc(/C=C/Nc2ccc(C(=O)O)cc2)c1C#N | 66 | 0 | 0 | 0 | 0 | 0 | 0
COC(=O)c1ccccc1NC(=O)c1cc2ncc(Br)cn2n1 | 67.7 | 0 | 0 | 0 | 0 | 0 | 0
O=C(O)c1ccccc1C1=Nc2ccc(O)cc2Oc2cc(O)ccc21 | 54.9 | 0 | 0 | 0 | 0 | 39.1 | 44.7
COc1cc(C)cc(C(=O)O)c1C1=C(O)c2cccc(O)c2C(=O)C1=O | 66 | 0 | 0 | 0 | 0 | 0 | 0
Cc1c(C(=O)O)[nH]c2c1C(=O)CC(c1ccccc1)C2 (stereo not drawn) | 0 | 0 | 0 | 0 | 0 | - | -

Compound activity (PubChem)
